Screening data (PubChem)
FN deposition inh = inhibitors of fibronectin matrix deposition, primary screen, AH1F cells, Alexa488-fibronectin fluorescence, plate reader. AH1F fibroblasts, overnight. hit rate 0.086% among 350,000. AID 743247, 2014. inhibition, % at 12.6 µM;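 active = mean inhibition across replicates of 30% or more, regardless of how many single replicates reach that level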;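 note: positive control wells lacked labelled fibronectin entirely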
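Material: AH1F fibroblasts assembling fluorescent fibronectin matrix; amount: 10000 AH1F cells/well; medium: DMEM, 2% serum; reagent: Alexa488-fibronectin, 24 nM final in well; dosing: single compound dose, delivered by pin transfer; incubation: 1 h adhesion, overnight exposure; detection: fluorescence after three HBSS washes, excitation 485 nm, emission 525 nm; measure: fibronectin deposition inhibition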
SKKanGAS inh = S. pyogenes SKKanGAS growth inhibitors in kanamycin, primary screen, streptokinase expression inhibitor project, SKKanGAS strain, BacTiter-Glo luminescence; 6 h; inhibition, % at 7.5 µM; hit rate 1.3% among 300,000;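 active = mean replicate score, as percent of positive control median, at least 50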;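 note: strain carries kanamycin resistance gene driven by streptokinase promoter and grows in 40 µg/ml kanamycin; loss of luminescence reflects streptokinase promoter inhibition or plain growth inhibition; 0% = median of DMSO wells and 100% = positive control at its reference dose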
PglD inh = C. jejuni PglD acetyltransferase inhibitors, primary screen, biochemical, DTNB colorimetric, single point; purified PglD enzyme, DTNB colorimetric CoA detection; inhibition, % at 12.5 µM; hit rate 0.098% among 360,000; in the data active = inhibition above about 16%, passing the limit was not always enough
PfHsp90 yeast 2 = growth inhibition of PfHsp90-expressing yeast, primary screen, antimalarial PfHsp90 inhibitor project, S. cerevisiae, BacTiter-Glo luminescence, single point, set 2; BacTiter-Glo ATP, 48 h; yeast lacking PDR1 and PDR3 efflux regulators; inhibition, % at 9.4 µM; hit rate 0.32% among 310,000; AID 504621, 2011;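 active = every replicate shows inhibition above about 80%, whatever the replicate mean, limit read from the data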;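 note: 0% = DMSO neutral controls and 100% = 20 µM radicicol positive controls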
CSC inhib = cancer stem cell viability inhibitors, primary screen, luminescence | cancer stem cell-like cells viability | inhibition, % at 7.5 µM | hit rate 1.1% among 300,000; in the data active = inhibition above about 75%; tested in HMLE shEcad cells
Rtt109 HAT inh = inhibitors of C. albicans Rtt109/Vps75 HAT, primary screen, biochemical, ThioGlo CoA-SH fluorescence, plate reader. Histone acetyltransferase RTT109 (Candida albicans (strain SC5314 / ATCC MYA-2876)), …. purified Rtt109/Vps75, 4 h. inhibition, % at 34.9 µM. hit rate 0.16% among 330,000;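 active = inhibition of at least 50% in every replicate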
Target sequence (Q5AAJ8 whole entry, looked up): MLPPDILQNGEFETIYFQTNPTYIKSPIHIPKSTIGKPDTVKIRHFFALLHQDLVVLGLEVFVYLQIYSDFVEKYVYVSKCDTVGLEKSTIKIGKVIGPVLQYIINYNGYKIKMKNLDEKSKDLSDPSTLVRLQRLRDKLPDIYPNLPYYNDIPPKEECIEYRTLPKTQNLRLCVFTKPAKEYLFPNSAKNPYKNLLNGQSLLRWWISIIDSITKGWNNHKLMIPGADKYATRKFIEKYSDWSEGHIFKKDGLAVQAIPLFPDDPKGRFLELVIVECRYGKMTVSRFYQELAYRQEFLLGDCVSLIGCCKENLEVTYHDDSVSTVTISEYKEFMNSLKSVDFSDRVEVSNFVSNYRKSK
* = called active by the depositor; ? = inconclusive; / = not tested or not shown; + = active, no number. Only some compounds are listed: those with a hit (about 1.7% of all), similar ones and a draw of the others.

SMILES	FN deposition inh	SKKanGAS inh	PglD inh	PfHsp90 yeast 2	CSC inhib	Rtt109 HAT inh
CCCCCCCCCCCC1=C(O)C(=O)C=C(O)C1=O	/	101.9*	0.0	-6.8	-8.6	1.2
Cc1cccc(N2C(S)=C(C#N)C(=O)NC2c2ccco2)c1 (centres undefined)	/	2.2	-2.4	7.3	0.6	7.6
COc1ccc(N=C2S/C(=C\c3ccc(N4CCOCC4)o3)C(=O)N2CCc2c[nH]c3ccccc23)cc1	/	59.5*	-4.8	3.9	-2.0	-0.8
COc1ccc(NC(=O)CSc2nc(O)cc(=O)n2-c2ccc(OC)cc2)cc1	-10.7	53.6*	/	-2.3	-7.0	8.9
CCOC(=O)C1=C(Cc2ccc(Cl)cc2)C(=O)c2ccccc2C1=O	/	20.5	-1.3	104.8*	55.8	0.5
CC(=O)c1ccc(C(=O)Nc2ccc(N3CCOCC3)cc2)cc1	/	-2.2	-5.9	-5.9	0.5	3.5
O=C(Nc1ccccc1)N[C@@H]1CC[C@@H](CCn2cc(C3(O)CCCC3)nn2)O[C@H]1CO	2.6	/	1.6	/	/	/
O=c1c2c(nc3n1CCCCC3)-c1ccccc1CC21CCCC1	/	33.9	0.2	-0.3	93.3*	5.7
O=[N+]([O-])c1c(Nc2ccc(O)cc2)cc(Cl)c2nonc12	53.9*	-9.5	6.9	-6.4	91.3*	0.7
COc1ccc(S(=O)(=O)Nc2ccc3c(c2)C(=O)N([C@@H](C)CO)C[C@@H](C)[C@@H](CN(C)S(=O)(=O)c2ccc(F)cc2)O3)cc1	-2.4	/	0.7	/	/	/
C/C=C/c1ccc([C@H]2[C@@H](CO)N(C(C)=O)[C@@H]2CNC(=O)NCCC)cc1	-13.4	/	/	/	/	/
O=C(Nc1nnc(C2=COCCO2)o1)c1cccc([N+](=O)[O-])c1	1.8	0.8	0.8	31.7	9.1	3.4
N#C/C(=C\c1cccc([N+](=O)[O-])c1)C(=O)NCc1ccc(Cl)cc1	-9.3	/	/	104.6*	/	-8.7
O=C(CNC(=O)c1ccccc1Br)N/N=C/c1ccccc1O	2.7	0.3	/	-19.4	/	-9.2
O=C(Nc1ccc(NC(=O)c2cccs2)cc1)c1ccccc1	0.3	0.9	2.4	-19.8	9.9	-5.8
CCOc1ccccc1NC(=O)CSc1nc2nc(-c3cccs3)cc(C(F)(F)F)c2c(=O)[nH]1	0.6	30.2	/	19.6	53.8	-3.6
COc1ccc2nc(NC(=O)CN3C(=O)NC4(CCCCC4)C3=O)sc2c1	/	7.0	3.6	-3.4	/	52.0*
O=C(CSc1nnc(CNC(=O)c2ccccc2)o1)NCc1ccccc1Cl	-3.5	17.7	1.9	-5.9	-5.5	4.5
Cn1c(N)c(C(=O)COC(=O)CCc2nc3ccccc3s2)c(=O)n(C)c1=O	-3.5	-0.6	-3.1	21.4	-10.3	-11.9
Cc1cc(C)c2c(=O)[nH]c(SCC(=O)N(C)C)nc2n1	/	4.1	-2.7	6.5	-5.0	/
CC(NS(=O)(=O)OCC(Cl)(Cl)Cl)c1ccc(C(C)(C)C)cc1 (centres undefined)	6.4	92.9*	-4.3	-34.6	?	13.7
S=c1[nH]nc(-c2cc(-c3ccccc3)n[nH]2)n1/N=C/c1c(Cl)cccc1Cl	-4.1	61.0*	/	-27.1	41.2	1.4
O=C(O)C[C@@H]1CC[C@@H]2[C@H](COC[C@@H](O)CN2S(=O)(=O)c2ccc(F)cc2)O1	4.2	/	-0.7	/	/	/
C[C@@H]1CN([C@@H](C)CO)C(=O)c2cc(NC(=O)C3CCCCC3)ccc2O[C@H]1CN(C)C(=O)Nc1ccccc1	/	/	9.7	/	/	/
O=C(NNc1c2ccccc2nc2ccccc12)c1ccc(O)cc1O	/	51.5*	1.2	13.4	19.2	6.6
SMILES	FN deposition inh	SKKanGAS inh	PglD inh	PfHsp90 yeast 2	CSC inhib	Rtt109 HAT inh
O=C(c1ccccc1)c1nn(-c2ccc(Cl)cc2)c(=O)cc1C(F)(F)F	/	2.3	3.5	-83.8	107.8*	-6.8
COc1ccc(C(=O)Cn2nc(CNc3ccc(Br)cc3)[n+]3c2CCCCC3)cc1	/	6.7	/	-31.8	12.7	35.4
COc1ccc(S(=O)(=O)Nc2cccc3c2O[C@@H](CN(C)C(=O)Nc2ccccc2)[C@H](C)CN([C@H](C)CO)C3=O)cc1	/	/	-0.2	/	/	/
N#C/C(=C(/O)COc1ccccc1)c1nc2ccccc2s1	-2.8	?	-3.9	35.6	11.9	-0.1
COc1cc(-c2nc(-c3ccc(NC(=O)c4ccc(Br)o4)cc3)no2)cc(OC)c1OC	-0.8	-14.0	-4.7	/	76.9*	/
CC(C)c1nc(N2CCCC2)c(C#N)c2c1CCCC2	3.7	93.1*	-2.3	2.9	48.1	2.9
CCOC(=O)/C(=C\c1ccc(Cl)cc1)c1nc2sc(C)c(C)c2c(=O)[nH]1	-7.1	42.7	2.7	-46.2	117.7*	-1.5
C[C@H](NC(=O)C[C@H]1CC[C@H]2[C@H](COc3ccc(NC(=O)C4CCOCC4)cc3C(=O)N2C)O1)c1ccccc1	-8.2	/	-1.2	/	/	/
Cc1cc(C(=O)Nc2ccc3c(c2)C(=O)N(C)[C@H]2CC[C@H](CC(=O)NC4CCCC4)O[C@H]2CO3)no1	-6.2	/	3.1	/	/	/
O=C(Nc1ccn(Cc2c(F)c(F)cc(F)c2F)n1)c1ccc(COc2ccc(Cl)cc2Cl)o1	-10.1	50.0*	2.4	-2.6	15.2	-9.2
Brc1ccc(C2C3=C(Nc4ncnn42)c2ccccc2OC3c2ccncc2)cc1 (centres undefined)	0.8	87.6*	-6.4	-31.6	28.4	-1.8
CC(C)(C)c1cc(NCc2ccccn2)n2ncc(-c3ccccc3)c2n1	7.2	108.0*	/	108.3*	77.8*	-1.9
CCOC(=O)N1CCN(Cc2cc(Cl)c3cccnc3c2O)CC1	-18.4	66.4*	/	/	19.0	/
O=C1c2ccccc2NC(c2ccc(-c3cccs3)o2)N1O (centres undefined)	-6.0	/	3.4	/	8.3	-4.6
Cc1cc(N/N=C/c2ccc(F)cc2)nc(NCc2ccccc2)n1	-6.7	5.0	-2.7	/	21.5	/
CC(C)Nc1nc(Oc2ccc(Cl)cc2Cl)cc(C(F)(F)F)n1	6.8	79.3*	-3.9	/	/	/
N=c1c(-c2nc3ccccc3[nH]2)cc(C(=O)c2cccs2)nn1-c1ccccc1	/	51.1*	/	/	-13.5	-5.6
